Thrombin inh = blocks human thrombin protease activity; alpha-thrombin, Boc-VPR-AMC fluorogenic substrate cleavage; inhibition, % at 5 µM; 0.26% of 220,000 active; AID 1046;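 active = inhibition at or above 40%; inactive = inhibition below 40%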
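Assay system: human alpha-thrombin enzyme. Reagent: Boc-VPR-AMC substrate, 15 µM final. Compound dosing: one concentration per compound, 5 µM, with 0.2% DMSO. Incubation: room-temperature reaction. Technique: AMC fluorescence, 355/460 nm. Measure: % inhibition relative to enzyme controls and enzyme-free blanks.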
AHR act = activates the human aryl hydrocarbon receptor; P35869; AHR-responsive luciferase reporter cells, luminescence; activation, % at 5 µM; 2.5% of 320,000 active; AID 2796; in the data active = activation above about 47%
Target sequence (P35869 whole entry, looked up): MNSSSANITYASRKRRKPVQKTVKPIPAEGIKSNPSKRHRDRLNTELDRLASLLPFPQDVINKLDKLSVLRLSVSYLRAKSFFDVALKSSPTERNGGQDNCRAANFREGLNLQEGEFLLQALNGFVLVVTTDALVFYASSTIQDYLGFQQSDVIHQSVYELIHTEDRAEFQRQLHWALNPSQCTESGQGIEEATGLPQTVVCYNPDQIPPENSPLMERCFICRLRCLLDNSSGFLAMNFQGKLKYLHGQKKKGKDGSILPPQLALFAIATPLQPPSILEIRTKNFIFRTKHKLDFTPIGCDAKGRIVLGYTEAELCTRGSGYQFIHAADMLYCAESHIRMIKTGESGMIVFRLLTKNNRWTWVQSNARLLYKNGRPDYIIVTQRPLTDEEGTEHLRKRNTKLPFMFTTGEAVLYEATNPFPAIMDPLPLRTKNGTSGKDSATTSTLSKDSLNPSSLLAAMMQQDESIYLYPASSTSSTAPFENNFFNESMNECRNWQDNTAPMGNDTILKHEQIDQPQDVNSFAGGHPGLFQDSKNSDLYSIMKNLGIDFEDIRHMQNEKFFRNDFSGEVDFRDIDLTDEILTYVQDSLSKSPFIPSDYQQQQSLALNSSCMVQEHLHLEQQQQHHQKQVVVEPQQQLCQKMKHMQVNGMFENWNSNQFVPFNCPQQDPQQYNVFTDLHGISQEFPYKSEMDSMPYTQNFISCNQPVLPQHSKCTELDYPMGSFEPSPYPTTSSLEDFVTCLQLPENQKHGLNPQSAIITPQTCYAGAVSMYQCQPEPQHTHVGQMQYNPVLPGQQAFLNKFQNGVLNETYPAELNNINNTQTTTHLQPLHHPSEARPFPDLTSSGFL
FXIIa inh = factor XIIa (human) inhibition. purified FXIIa, Boc-QGR-AMC fluorogenic substrate, 2 h. 0.3% of 220,000 active. inhibition, % at 5 µM. P00748; in the data active = inhibition above about 40%
KLK5 inh = kallikrein 5 (human) inhibition; Q9Y337; recombinant hK5, fluorogenic AMC substrate cleavage; inhibition, % at 5 µM; 0.59% of 210,000 active;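 active = inhibition of 40% or more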
STAT3 activator = STAT3 signaling activation; U3A cells, IL-6 STAT3-luciferase reporter, luminescence; 100% = signal with IL-6 EC80 alone; 0.91% of 190,000 active; activation (% of control), % at 5.6 µM; AID 871;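 active = activation above the screen-wide mean of compound activation plus 3 SD, cut at about 130% in these data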
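Material: human STAT1-deficient U3A cells with stable STAT3-luciferase reporter / Probe or stimulus: IL-6 stimulus at 33 ng/mL final / Schedule: 1 h compound pre-exposure, 6 h IL-6 stimulation, 37 °C / Technique: luminescence / Read-out basis: percent of IL-6-only median luminescence / Control set: IL-6-only high control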
FXIa inh 1536 = inhibitors of human coagulation factor XIa. AID 798. inhibition, % at 5 µM. purified FXIa, Boc-Glu-Ala-Arg-AMC fluorogenic substrate. 0.14% of 220,000 active;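 active = inhibition of at least 40%; inactive = inhibition below 40%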;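 also: fluorescence of freed AMC excited at 355 nm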
A number is an active result; 0 = inactive; - = no result shown. Sampled rows, rich in hits. Any-hit rate of the full collection: about 3.5%.

SMILES	Thrombin inh	AHR act	FXIIa inh	KLK5 inh	STAT3 activator	FXIa inh 1536
CC(C)Cc1ccccc1S(N)(=O)=O	-	0	-	-	-	-
OC(CNCC(c1ccc(Cl)cc1Cl)c1c[nH]c2ccccc12)c1ccccc1 (stereo unspecified)	0	0	0	0	0	0
COc1ccc(NC(=O)CC2C(=O)Nc3ccccc3N2CC(=O)N2CCCC2)cc1 (stereo unspecified)	-	74	-	-	-	-
Cc1ccc(-c2nc3cccnc3s2)cc1NC(=O)c1ccco1	-	0	-	-	0	-
Oc1ccc(C23CCCC2C2(CCCC2)c2ccc(O)cc2O3)c(O)c1 (stereo unspecified)	-	0	-	-	-	-
CCOC(=O)c1ccc(-c2ccc(/C=N/NC(=O)c3cncc(Br)c3)o2)cc1	0	0	0	0	-	0
C#CCSc1nnc(-c2c[nH]c3ccccc23)n1C	0	48.8	0	0	0	0
CCC(=O)N/C(=N/c1nc(C)cc(C)n1)Nc1cccc(OC)c1	94	0	0	0	0	0
COc1ccc(CCNC(=O)CSc2nnc3ccc(-c4cccnc4)nn23)cc1OC	0	0	0	0	0	0
COc1ccc(S(=O)(=O)NCc2ccco2)cc1-c1nnc2c3ccccc3c(C)nn12	0	0	0	0	0	0
COc1ccc(N2CCN(C3CCCN(C(=O)CN4CCCC4=O)C3)CC2)cc1 (stereo unspecified)	-	0	-	-	-	-
CCc1ccc(NC(=O)c2cccnc2)cc1	0	54	0	0	0	0
CCc1c(C)sc(NC(=S)Nc2cccnc2)c1C(=O)OC	0	76.4	0	-	0	0
Cc1cccc(N=N/C(=C\O)C(=O)c2ccc(Br)cc2)c1	0	0	0	0	0	0
O=C(Cn1c(=S)[nH]c2ccccc2c1=O)NCCc1ccccc1	0	79	0	0	0	0
Cc1cc(C(=O)CN2C(=O)c3cccc(N)c3C2=O)c(C)n1Cc1cccs1	0	0	0	0	134	0
c1ccc(-c2nc3ccccc3[nH]2)cc1	-	0	-	-	-	-
O=C(c1ccc(Br)o1)N1CCN(c2ncccn2)CC1	0	58.7	0	0	0	0
Cc1ccc(N=C2NC(=O)/C(=C/c3cccnc3)S2)c(C)c1	0	0	0	0	-	0
Cc1c(Cl)cccc1N=c1c([N+](=O)[O-])nn(-c2ccccc2)n1O	0	55	0	0	0	0
CC(=O)CC(c1ccccc1)S(=O)(=O)c1ccc([N+](=O)[O-])cc1 (stereo unspecified)	-	0	-	-	-	-
CCCc1nc2oc3ccccc3c(=O)c2c(=O)n1-c1ccccc1	0	100.5	0	0	-	0
COc1ccc(-n2nc(C(=O)c3cccs3)cc(-c3nc4ccccc4[nH]3)c2=N)cc1	57	0	0	0	0	0
COC(=O)Nc1ccc(SCC(=O)c2cccc([N+](=O)[O-])c2)cc1	-	0	-	-	-	-
Cc1csc(SCC(=O)NCc2ccccc2Cl)n1	48	0	0	0	0	0
SMILES	Thrombin inh	AHR act	FXIIa inh	KLK5 inh	STAT3 activator	FXIa inh 1536
Cn1c(C(=O)N2CCCCCC2)cc2c(=O)n(C)c3ccccc3c21	0	0	0	0	0	0
Cc1cccc(N2CC(C(=O)Nc3ccc4c(c3)OCCO4)CC2=O)c1C (stereo unspecified)	-	0	-	-	-	-
CCOC(=O)c1[nH]c(C)c(C(=O)OCc2ccc(C)cc2)c1C	-	0	-	-	-	-
CCOC(=O)C1(Cc2cccc(F)c2)CCN(C(=O)c2ccoc2C)CC1	0	0	0	-	0	0
COc1ccc(C2N(c3ccccc3)CCN2c2ccccc2)cc1O	0	0	46	0	0	0
CC[n+]1c(/C=C/C=C/N(C(C)=O)c2ccccc2)sc2cc(OC)ccc21	0	0	0	0	0	0
COc1ccc(OC)c(Nc2nc(NCc3ccco3)nc(N)c2[N+](=O)[O-])c1	0	62	0	0	-	0
COc1ccc(C)cc1N(C(=O)COc1cccc(F)c1)c1nc2ccccc2s1	0	0	0	0	134.3	0
Cc1cccc2c(N=O)c(O)n(CCc3ccccc3)c12	-	67	-	-	-	-
COc1ccc(Br)cc1S(=O)(=O)N1CCCc2ccccc21	-	0	-	-	-	-
Cc1ccc(Nc2nc(-c3sc(NC(=O)c4ccco4)nc3C)cs2)cc1	0	58	0	54	135	0
O=C(N/N=C/c1ccccc1)c1cc(-c2ccc3c(c2)OCO3)n[nH]1	0	88	0	0	0	0
COc1cccc2sc3cc(NCc4ccc5c(c4)OCO5)ccc3c(=O)c12	-	76.2	-	-	-	-
COCC(=O)n1nc(-c2ccccc2)nc1NCc1ccccc1	90.5	-	0	0	0	0
CC(Sc1nnc(-c2ccc(OC(F)F)cc2)n1N)C(=O)NCC1CCCO1 (stereo unspecified)	-	0	-	-	-	-
O=C(Nc1nccs1)c1sc2ccccc2c1Cl	0	47	0	0	0	0
COc1ccc(NC(=O)Nc2nnc(-c3ccccc3SCc3ccccc3)s2)cc1	0	51	0	0	0	0
O=C(COc1ccccc1C(=O)O)Nc1ccc(SC(F)F)cc1	48.4	0	0	-	0	0
CN(C)C(CNC(=O)c1cc(S(=O)(=O)N(C)Cc2ccccc2)ccc1Cl)c1ccco1 (stereo unspecified)	-	0	-	-	-	-
COc1ccc(C)cc1-n1c(SCC(=O)NCC2CCCO2)nc2c([nH]c3ccccc32)c1=O (stereo unspecified)	-	67	-	-	-	-
Cc1ccc(Cl)c2sc(NC(=O)C3CC3)nc12	-	48.7	-	-	-	-
COc1cccc2[nH]c3c(N4CCC(C)CC4)ncnc3c12	0	60	0	0	0	0
CC[C@@]1(O)C(=O)OCc2c1cc1n(c2=O)Cc2cc3c(N)cccc3nc2-1	0	0	0	0	-	0
CN1CCc2nc(SCC(=O)Nc3ccc(F)cc3)c(C#N)cc2C1	0	67.5	0	0	0	0
N#CCCC1CCCC=C1N(Cc1ccccc1)C(=O)C(Cl)Cl (stereo unspecified)	0	0	0	0	-	57
SMILES	Thrombin inh	AHR act	FXIIa inh	KLK5 inh	STAT3 activator	FXIa inh 1536
COC(=O)c1c(C)[nH]c(C(=O)COc2ccc3ccc(=O)oc3c2)c1C	-	0	-	-	-	-
Cc1ccc(Nc2nc(N)c([N+](=O)[O-])c(NCCO)n2)cc1C	0	81	0	0	-	0
O=C(Nc1cccc(C(F)(F)F)c1)c1cccnc1	0	56	0	0	0	0
COc1ccccc1CNC(=O)c1ccc(Br)o1	0	0	0	0	0	0
COc1cccc2sc(Nc3nnc(-c4ccccc4Cl)o3)nc12	0	63	0	0	0	0
NC(=S)N/N=C/c1ccc2cccc(OCc3ccccc3)c2n1	-	0	-	-	-	-
COc1ccccc1NC(=O)c1cc2cc(Br)ccc2cc1O	0	55	0	0	-	0
S=c1[nH]c2ccccc2o1	-	0	0	0	133	0
CCOC(=O)C(C(=O)NCc1cccc(OC)c1)c1ncc(C(F)(F)F)cc1Cl (stereo unspecified)	0	0	45	0	0	0
CCOC(=O)c1c(C)[nH]c2ccc(O)cc12	0	64.8	0	0	0	0
O=C(Cn1nc(C(=O)O)c2ccccc2c1=O)Nc1cccc(S(=O)(=O)N2CCCCCC2)c1	-	0	-	-	-	-

Source: PubChem BioAssay (several laboratories)
